Assay outcomes deposited in PubChem BioAssay by several laboratories.
CAL PDZ FP-1 – CAL PDZ peptide-binding inhibitors, primary screen, biochemical, fluorescence polarization, Cer-tagged CAL PDZ, HTS | Golgi-associated PDZ and coiled-coil motif-containing protein (Homo sapiens), Q9HD26 | purified CAL PDZ, TMR-peptide fluorescence polarization, 1 h | inhibition, % at 20 µM | hit rate 0.02% among 330,000 | AID 504414, 2011;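 active means highest replicate inhibition of at least 40%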;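 further: plate controls were DMSO neutral control wells for no effect and unlabeled competitor peptide control wells for full effect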
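Material: tagged CAL PDZ protein CerCALP, purified; buffer or medium: sodium phosphate/NaCl buffer pH 7.4 with TCEP, IgG, Thesit; also added: fluorescent TMR peptide probe; schedule: 1 h incubation at room temperature before polarization reading; technique: fluorescence polarization from S- and P-plane intensities, G-factor corrected; control set: unlabelled peptide and DMSO controls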
Keap1-Nrf2 PPI – Keap1-Nrf2 protein-protein interaction inhibitors, primary screen, biochemical, fluorescence polarization, single point | Kelch-like ECH-associated protein 1 (Homo sapiens), Q14145 | AID 504523, 2011 | hit rate 0.15% among 340,000 | inhibition, % at 9.4 µM | Keap1 Kelch-Nrf2 peptide fluorescence polarization, 1536-well; in the data active means inhibition above about 12%;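 further: human Keap1 Kelch domain with fluorescein labeled Nrf2 9mer peptide probe; 0% = neutral control wells and 100% = peptide positive control; higher means more block of Keap1 binding to Nrf2 peptide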
APOBEC3G inh – APOBEC3G DNA deaminase inhibitors, primary screen, biochemical, fluorescence, single-stranded DNA substrate, uHTS. DNA dC->dU-editing enzyme APOBEC-3G (Homo sapiens), Q9HC16. recombinant A3G, ssDNA deamination FAM/TAMRA fluorescence. inhibition, % at 20 µM. hit rate 0.28% among 330,000. AID 493012, 2011;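 active means inhibition of at least 40% at 20 µM, with no more than 30% in the related APOBEC3A deaminase screen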;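 further: plate controls were DMSO wells with A3G for no effect and wells lacking A3G enzyme for full effect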
Target sequence (Q9HC16 whole entry, looked up): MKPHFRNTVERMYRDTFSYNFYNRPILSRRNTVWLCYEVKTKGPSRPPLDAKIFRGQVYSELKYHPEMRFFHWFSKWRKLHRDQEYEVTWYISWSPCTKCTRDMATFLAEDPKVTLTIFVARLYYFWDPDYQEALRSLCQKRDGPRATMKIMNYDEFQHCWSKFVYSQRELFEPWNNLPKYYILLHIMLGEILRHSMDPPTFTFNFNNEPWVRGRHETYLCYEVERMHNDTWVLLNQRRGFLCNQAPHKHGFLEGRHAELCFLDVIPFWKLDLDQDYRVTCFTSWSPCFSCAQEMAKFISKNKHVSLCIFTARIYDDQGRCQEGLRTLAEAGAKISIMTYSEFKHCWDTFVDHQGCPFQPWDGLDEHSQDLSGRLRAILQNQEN
LANA DNA inh – inhibitors of KSHV C-LANA binding to DNA, primary screen, biochemical, fluorescence polarization, FAM-LBS DNA, MBP-C-LANA, single point. inhibition, % at 9 µM. AID 504423, 2011. hit rate 0.078% among 340,000;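 active means highest replicate inhibition at or above 60% at 9 µM, even if other replicates fall short; inactive means all replicates below 60% inhibition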;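 further: 0% = neutral control wells and 100% = 4 µM acridine orange control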
CAL PDZ FP-2 – untagged CAL PDZ binding inhibitors, primary screen, biochemical, fluorescence polarization, HTS; inhibition, % at 24.9 µM; purified CAL PDZ, TMR-peptide fluorescence polarization, 1 h; Golgi-associated PDZ and coiled-coil motif-containing protein (Homo sapiens), Q9HD26; hit rate 0.92% among 300,000;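 active means mean inhibition of at least 30% with at least half of replicates also reaching 30%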;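 further: 0% = DMSO neutral control and 100% = excess unlabeled competitor peptide PRC23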
A3A deaminase – APOBEC3A ssDNA deaminase inhibitors, primary screen, selectivity assay for APOBEC3G inhibitor project, biochemical, FAM/TAMRA oligo cleavage fluorescence | recombinant A3A, FAM/TAMRA ssDNA deamination fluorescence | inhibition, % at 20 µM | hit rate 0.41% among 330,000 | AID 493011, 2011;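 active means at least 40% inhibition at 20 µM here, with at most 30% in a related deaminase screen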;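 further: plate controls were A3A with DMSO for no effect and wells lacking A3A enzyme for full effect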
Target sequence (P31941 whole entry, looked up): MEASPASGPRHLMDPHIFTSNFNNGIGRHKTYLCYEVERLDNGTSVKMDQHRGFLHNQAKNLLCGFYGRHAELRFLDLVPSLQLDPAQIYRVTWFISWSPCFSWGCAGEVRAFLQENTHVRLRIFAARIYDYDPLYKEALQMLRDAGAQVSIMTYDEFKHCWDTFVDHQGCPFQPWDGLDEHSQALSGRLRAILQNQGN
The depositor's hits bear a star; / = no result given. In the library only some 1.7% were active in any assay of this set; here they are far more common.

SMILES	CAL PDZ FP-1	Keap1-Nrf2 PPI	APOBEC3G inh	LANA DNA inh	CAL PDZ FP-2	A3A deaminase
O=C(COC(=O)c1cc(S(=O)(=O)N2CCOCC2)ccc1F)c1ccccc1	-1	-5	-3	-1	43*	0
CS(=O)(=O)c1nc([N+](=O)[O-])nn1CCCc1ccccc1	0	-11	-2	1	-1	1
Cc1nc(C)n(C(C)CC(=O)O)n1 (centres undefined)	-1	-3	-10	0	-2	-3
NNC(=O)C1COc2cc3ccccc3cc2O1 (centres undefined)	-1	-2	0	0	/	61*
COc1ccc(/C=C/CN2CCC(n3nccc3NC(=O)C3CCCC3)CC2)cc1	0	2	-6	1	2	-6
COc1ccc(C(=O)Nc2c(N)nc(SCC(=O)NCC3CCCO3)[nH]c2=O)cc1OC (centres undefined)	-1	-3	-9	0	92*	-5
O=C(NNC(=O)C1CC=CCC1)c1ccccc1O (centres undefined)	-1	-3	-3	-1	0	-4
Cc1cc(/C=C2\SC(=O)N(C)C2=O)c(C)n1-c1ccc(O)cc1	22	0	-2	-1	0	-6
COc1ccc(NC(=O)CSc2nnc(N)n2CC(=O)Nc2ccc(OC)cc2)cc1	0	2	-13	1	52*	1
CCOc1cc(S(=O)(=O)NCc2ccccn2)c(C)cc1C	/	/	6	/	/	6
COc1cc(OC)cc(C(=O)Nc2ccn(C)n2)c1	0	0	-6	-1	-5	-1
CC(C)Cc1nnc(NC(=O)CCC(=O)N2CCN(c3ccc(F)cc3)CC2)s1	-1	4	-3	0	41*	-1
N#C/C(=C\c1c(N2CCCCC2)nc2ccccn2c1=O)S(=O)(=O)c1ccccc1	-6	2	1	1	55*	-2
CCc1ccc(NC(=S)NCc2ccccc2)cc1	-1	-4	-10	-1	49*	-1
O=C(CCN1C(=O)/C(=C\c2ccco2)SC1=S)Nc1ccc(C(=O)O)c(O)c1	-3	-2	63	83*	-8	86
CC(NC(=O)COC(=O)c1ccc([N+](=O)[O-])o1)c1ccccc1 (centres undefined)	1	0	-2	108*	-2	-2
Cc1ccc(/C=N/NC(=O)CSc2nnc(-c3ccc(Cl)cc3)n2-c2ccc(Cl)cc2)o1	-1	-3	-9	-4	0	-3
O=C(CN1C(=O)NC(Cc2ccccc2)C1=O)Nc1ccccc1OC(F)F (centres undefined)	-2	-1	-9	1	-4	2
Cn1cc(Br)c(C(=O)Nc2ncc(Br)s2)n1	-2	-6	17	1	1	2
OCC1(Cc2ccc(Cl)cc2)CCN(Cc2ccc(F)c(F)c2)CC1	-1	2	-3	1	66*	-2
COc1ccc(/C=C/c2cccc[n+]2C)c(O)c1	0	-6	36	-5	-1	37
CCOC(=O)c1cn(CC(=O)Nc2cccc(F)c2)nn1	-6	0	-3	0	/	-1
COc1ccc(CN(C(=O)c2ccco2)c2ccc(C)c(C)c2)cc1	0	2	-7	0	31*	-3
O=C(C=Cc1ccc2c(c1)OCO2)OCC=Cc1ccc2c(c1)OCO2	1	-1	/	1	53*	/
COc1ccc(OC)c(S(=O)(=O)NCCS(=O)(=O)N2CCN(c3ccccc3)CC2)c1	-1	2	-3	1	35*	0
SMILES	CAL PDZ FP-1	Keap1-Nrf2 PPI	APOBEC3G inh	LANA DNA inh	CAL PDZ FP-2	A3A deaminase
O=C(Nc1ccc(Cl)cc1)N1CCN(c2ccc3nnc(-c4ccc(F)cc4)n3n2)CC1	-6	-1	-6	-1	/	-2
CCOc1c(C)cc(S(=O)(=O)NCc2ccccn2)c(C)c1C	/	5	-3	1	67*	-1
CC(=O)N1c2ccccc2[C@@H](C)[C@@H]1C	1	-3	1	0	-3	2
CC12C(=O)N(Cc3ccco3)C(=O)C1C1c3ccccc3C2c2ccccc21 (centres undefined)	/	1	-4	0	103*	-2
O=S(=O)(c1ccccc1)N(CC(O)COc1ccccc1)c1ccccc1 (centres undefined)	0	-3	-8	-1	57*	-6
CCOc1ccc(OCC)c(NC(=O)C2CCCN(S(=O)(=O)c3c(C)noc3C)C2)c1 (centres undefined)	-5	-3	-1	2	33*	1
Cc1sc(NC(=S)NC(=O)C2CCCCC2)c(C(N)=O)c1C	-2	-8	-4	1	3	-3
CC1CCCC(NC(=O)C2CCN(S(=O)(=O)c3cnc[nH]3)CC2)C1C (centres undefined)	-1	-1	-8	1	64*	-6
CC(C)n1ncc2c(C(=O)NCC(=O)Nc3ccccc3Br)cc(C3CC3)nc21	0	5	-7	1	46*	-2
CC(NC(=O)COc1ccc(S(=O)(=O)N2CCOCC2)cc1)c1ccccc1 (centres undefined)	-1	0	-5	0	-8	2
O=C(CSc1ccc(-c2ccccn2)nn1)N1CCc2ccccc21	-1	3	-12	1	-3	4
CSC(=O)CC(=O)NC(=O)c1ccccc1	0	-5	-5	1	-1	-6
COc1ccc(Nc2nnc(SCc3cc([N+](=O)[O-])cc4c3OCOC4)s2)cc1	0	3	-5	1	3	0
O=C(COC(=O)COc1ccc(Br)cc1)NCC1CCCO1 (centres undefined)	0	-3	-2	-1	91*	-1
COCc1cc(C)nc(N2CCN(c3ccccc3)CC2)c1C#N	0	5	-8	0	-5	-1
NNc1nnc2c3cc(F)ccc3n(Cc3ccccc3)c2n1	-1	-1	-8	62*	/	-4
Cc1cc(C)c(S(=O)(=O)Nc2ccc(OCC(=O)O)cc2)c(C)c1	-1	-2	-4	-3	43*	-2
CC(=O)c1cnc2nc(SCc3ccc(C)cc3)nn2c1C	-2	1	-7	1	/	-5
